Assay results from ChEMBL document CHEMBL5108081, “Development of an N-Terminal BRD4 Bromodomain-Targeted Degrader” (ACS Med Chem Lett, 2022).
Calls of active or inactive are those of the source. No cut-off for these calls is given here.

What was measured:
Homo sapiens [1] = species on record: Homo sapiens; test: Ratio IC50 for inhibition of BRD4-BD2 (unknown origin) over inhibition of His9-tagged BRD4-BD1 (unknown origin)
Homo sapiens [2] = species on record: Homo sapiens; test: Ratio IC50 for inhibition of BRD3-BD1 (unknown origin) over inhibition of His9-tagged BRD4-BD1 (unknown origin)
Homo sapiens [3] = species on record: Homo sapiens; test: Ratio IC50 for inhibition of BRD3-BD2 (unknown origin) over inhibition of His9-tagged BRD4-BD1 (unknown origin)
Homo sapiens [4] = species on record: Homo sapiens; test: Ratio IC50 for inhibition of BRD2-BD1 (unknown origin) over inhibition of His9-tagged BRD4-BD1 (unknown origin)
Homo sapiens [5] = species on record: Homo sapiens; test: Ratio IC50 for inhibition of BRD2-BD2 (unknown origin) over inhibition of His9-tagged BRD4-BD1 (unknown origin)
[6] = target: T1, Protein cereblon/Bromodomain-containing protein 4 (Homo sapiens, UniProt O60885+Q96SW2); test: Binding affinity to GST-tagged CRBN/6xHis-tagged BRD4-BD1 (unknown origin) assessed as ternary complex formation measured by TR-FRET assay; type: protein assay
T1 sequence (Q96SW2 whole entry, looked up, other chains not shown): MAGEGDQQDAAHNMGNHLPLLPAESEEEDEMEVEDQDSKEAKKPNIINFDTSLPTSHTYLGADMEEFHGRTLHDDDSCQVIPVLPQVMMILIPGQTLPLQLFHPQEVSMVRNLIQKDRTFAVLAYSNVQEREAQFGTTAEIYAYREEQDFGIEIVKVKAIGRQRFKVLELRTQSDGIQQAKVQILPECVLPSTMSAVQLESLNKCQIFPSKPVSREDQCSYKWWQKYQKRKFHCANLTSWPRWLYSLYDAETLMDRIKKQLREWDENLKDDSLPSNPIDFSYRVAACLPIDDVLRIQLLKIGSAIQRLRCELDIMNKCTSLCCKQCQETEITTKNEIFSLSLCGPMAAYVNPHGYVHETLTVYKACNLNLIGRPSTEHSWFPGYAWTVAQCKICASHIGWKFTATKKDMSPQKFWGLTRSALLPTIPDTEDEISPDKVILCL

[7] = target: T1, Protein cereblon/Bromodomain-containing protein 4; test: Binding affinity to GST-tagged CRBN/6xHis-tagged BRD4-BD1 (unknown origin) assessed as induction of dimerization of CRBN/BRD4-BD1 at 4.6 nM measured by TR-FRET assay; type: protein assay
[8] = target: T1, Protein cereblon/Bromodomain-containing protein 4; test: Protac activity at CRBN/BRD4-BD1 in human MM1.S cells assessed as induction of BRD4-BD1 degradation measured after 24 hrs by western blot analysis; type: cell-based
Method in brief: (§1)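 MM.1S cells were treated for 24 h, and BRD4 was probed by western blot. Band densitometry was quantified from three biological replicate blots.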

[9] = target: T1, Protein cereblon/Bromodomain-containing protein 4; test: Protac activity at CRBN/BRD4-BD1 in human MM1.S cells assessed as induction of BRD4-BD1 degradation measured after 24 hrs by western blot analysis relative to control; type: cell-based; method in brief: as §1
[10] = target: T1, Protein cereblon/Bromodomain-containing protein 4; test: Protac activity at Halo-tagged CRBN/BRD4-BD1-NanoLuc fusion protein expressed in human HEK293T cells assessed as induction of BRD4-BD1 degradation at 0.2 uM measured by NanoBRET assay; type: cell-based
MM1.S = test: Cytotoxicity against human MM1.S cells assessed as downregulation of cMyc expression; type: toxicity, cell-based
[11] = target: T1, Protein cereblon/Bromodomain-containing protein 4; test: Protac activity at CRBN/BRD4-BD1 in human MM1.S cells assessed as induction of BRD4-BD1 degradation measured at 5 uM after 8 hrs by western blot analysis; type: cell-based
Method in brief: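 Time-course study in MM.1S cells with BRD4 levels followed by western blot at successive time points. BRD2, BRD3 and cMyc were also probed.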

[12] = target: T1, Protein cereblon/Bromodomain-containing protein 4; test: Protac activity at CRBN/BRD4-BD1 in human MM1.S cells assessed as induction of BRD4-BD1 degradation measured at 1 uM in presence of 0.01 to 1 uM iBET-BD2 measured by Western blot analysis; type: cell-based
Method in brief: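 Rescue experiment in MM.1S cells: the degrader was co-treated with a pan-BD1 inhibitor, the proteasome inhibitor MG132, the neddylation inhibitor MLN4924 or the pan-BD2 inhibitor iBET-BD2. BRD4 was then read by western blot against an untreated control on the same gel.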

[13] = target: T1, Protein cereblon/Bromodomain-containing protein 4; test: Binding affinity to GST-tagged CRBN/6xHis-tagged BRD4-BD1 (unknown origin) assessed as induction of dimerization of CRBN/BRD4-BD1 measured by TR-FRET assay; type: protein assay
[14] = target: T1, Protein cereblon/Bromodomain-containing protein 4; test: Binding affinity to GST-tagged CRBN/6xHis-tagged BRD4-BD2 (unknown origin) assessed as induction of dimerization of CRBN/BRD4-BD2 measured by TR-FRET assay; type: protein assay
[15] = target: T2, Bromodomain-containing protein 3 (Homo sapiens, UniProt Q15059); test: Inhibition of BRD3-BD1 (unknown origin) measured by AlphaScreen assay
T2 sequence (Q15059 whole entry): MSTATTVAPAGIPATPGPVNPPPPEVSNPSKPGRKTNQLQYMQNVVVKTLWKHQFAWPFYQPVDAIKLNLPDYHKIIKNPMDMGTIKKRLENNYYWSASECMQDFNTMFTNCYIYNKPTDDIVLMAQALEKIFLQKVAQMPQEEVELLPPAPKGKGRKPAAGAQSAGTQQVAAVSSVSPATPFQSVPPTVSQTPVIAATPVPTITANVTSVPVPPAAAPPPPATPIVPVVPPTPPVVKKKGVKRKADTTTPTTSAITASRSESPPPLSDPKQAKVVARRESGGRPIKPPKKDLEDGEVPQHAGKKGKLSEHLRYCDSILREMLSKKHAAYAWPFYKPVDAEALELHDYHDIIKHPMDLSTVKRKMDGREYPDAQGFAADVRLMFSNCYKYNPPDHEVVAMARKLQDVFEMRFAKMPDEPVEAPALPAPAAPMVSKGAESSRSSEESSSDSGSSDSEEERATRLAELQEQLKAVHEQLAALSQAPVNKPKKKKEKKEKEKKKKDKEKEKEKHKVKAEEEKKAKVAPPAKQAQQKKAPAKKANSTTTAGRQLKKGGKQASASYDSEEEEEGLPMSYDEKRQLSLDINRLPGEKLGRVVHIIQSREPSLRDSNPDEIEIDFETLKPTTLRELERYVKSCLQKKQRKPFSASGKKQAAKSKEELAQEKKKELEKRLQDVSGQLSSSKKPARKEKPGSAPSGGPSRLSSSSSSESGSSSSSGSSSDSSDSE
Method in brief: (§2)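 Commercial AlphaScreen displacement assay run by an outside service on a panel of BET bromodomains. Values are the means of duplicate experiments.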

[16] = target: T2, Bromodomain-containing protein 3; test: Inhibition of BRD3-BD2 (unknown origin) measured by AlphaScreen assay; method in brief: as §2
[17] = target: T3, Bromodomain-containing protein 2 (Homo sapiens, UniProt P25440); test: Inhibition of BRD2-BD1 (unknown origin) measured by AlphaScreen assay; method in brief: as §2
T3 sequence (P25440 whole entry): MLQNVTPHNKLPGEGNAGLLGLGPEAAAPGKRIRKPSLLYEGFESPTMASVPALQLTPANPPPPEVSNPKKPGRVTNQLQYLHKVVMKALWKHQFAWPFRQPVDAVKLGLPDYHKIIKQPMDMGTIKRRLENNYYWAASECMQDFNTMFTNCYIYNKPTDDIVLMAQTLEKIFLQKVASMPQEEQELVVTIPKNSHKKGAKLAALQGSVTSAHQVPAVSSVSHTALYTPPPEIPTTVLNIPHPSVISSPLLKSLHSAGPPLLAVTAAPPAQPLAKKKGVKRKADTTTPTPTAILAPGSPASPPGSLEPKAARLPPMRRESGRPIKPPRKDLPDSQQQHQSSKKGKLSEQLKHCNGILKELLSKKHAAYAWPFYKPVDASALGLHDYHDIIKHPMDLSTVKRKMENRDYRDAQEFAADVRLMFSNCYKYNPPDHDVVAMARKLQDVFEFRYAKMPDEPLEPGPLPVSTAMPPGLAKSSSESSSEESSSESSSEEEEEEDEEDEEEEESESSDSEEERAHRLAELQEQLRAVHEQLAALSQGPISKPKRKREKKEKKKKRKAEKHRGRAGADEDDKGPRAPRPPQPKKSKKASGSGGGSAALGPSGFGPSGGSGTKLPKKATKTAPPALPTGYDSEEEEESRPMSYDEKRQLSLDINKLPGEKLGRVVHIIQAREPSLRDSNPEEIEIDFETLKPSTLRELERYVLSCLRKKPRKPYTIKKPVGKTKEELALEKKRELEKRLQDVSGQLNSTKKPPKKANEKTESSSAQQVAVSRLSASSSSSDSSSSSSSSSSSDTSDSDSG

[18] = target: T3, Bromodomain-containing protein 2; test: Inhibition of BRD2-BD2 (unknown origin) measured by AlphaScreen assay; method in brief: as §2

`Cc1cc(C)cc(Nc2nccc(-c3c(-c4ccc(C(F)(F)F)cc4)ncn3C3CCN(CCN)CC3)n2)c1` was tested, and the Ratio IC50 (Homo sapiens [1]) was 9, the Ratio IC50 (Homo sapiens [2]) was 9 and the Ratio IC50 (Homo sapiens [3]) was 9. For the same molecule, the Ratio IC50 (Homo sapiens [4]) was 9 and the Ratio IC50 (Homo sapiens [5]) was 9.

In the case of `Cc1ccc(C(C)C)cc1Oc1nccc(-c2c(-c3ccc(C(F)(F)F)cc3)ncn2C2CCN(CCOCCOCCNC(=O)COc3cccc4c3C(=O)N(C3CCC(=O)NC3=O)C4=O)CC2)n1` (configuration not stated), the Activity [6] is reported as “Active”, the Activity [7] is reported as “Active” and the DC50 [8] is reported as 0.28 µM. For the same molecule, the Activity [9] was 77%, the Activity [10] was “Active” and the Activity (MM1.S) was “Non-Toxic”. The Activity [11] was “Active” and the Activity [12] was “Active”.

With `Cc1sc2c(c1C)C(c1ccc(Cl)cc1)=N[C@@H](CC(=O)NCCCCNC(=O)COc1cccc3c1C(=O)N(C1CCC(=O)NC1=O)C3=O)c1nnc(C)n1-2` (some centres not stated) the Activity [13] was “Active” and the Activity [14] was “Active”.

`Cc1ccc(C(C)C)cc1Oc1nccc(-c2c(-c3ccc(C(F)(F)F)cc3)ncn2C2CCNCC2)n1` gave an IC50 [15] of 1 µM, an IC50 [16] of 75 µM and an IC50 [17] of 0.28 µM. It also gave an IC50 [18] of 7.1 µM.

Molecule `Cc1cc(C)cc(Nc2nccc(-c3c(-c4ccc(F)cc4)ncn3C3CCNCC3)n2)c1` has a Ratio IC50 (Homo sapiens [2]) of 6, a Ratio IC50 (Homo sapiens [3]) of 6 and a Ratio IC50 (Homo sapiens [5]) of 6.
